# From ChEMBL document CHEMBL4330096, “Discovery of potent and selective 5-azaindazole inhibitors of leucine-rich repeat kinase 2 (LRRK2) - Part 1” (Bioorg Med Chem Lett, 2019)
# Legend:
# [1] = molecular target: Homeodomain-interacting protein kinase 2 (Homo sapiens) (UniProt Q9H2X6); experiment: Inhibition of HIPK2 (unknown origin) at 1 uM relative to control
# Method in brief: (§1)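 Single-point screen of each compound against a panel of 59 protein kinases, at 1 or 10 μM. The panel data are also summarised as a rescaled geometric mean selectivity score.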
# [2] = molecular target: SRSF protein kinase 1 (Homo sapiens) (UniProt Q96SB4); experiment: Inhibition of SRPK1 (unknown origin) at 1 uM relative to control
# Method in brief: (§2)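 Single-concentration screen across a panel of 59 protein kinases, with each compound tested at one fixed concentration. The read-out is residual kinase activity relative to control. Panel results are also condensed into a rescaled geometric mean (RGM) selectivity score.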
# [3] = molecular target: Aurora kinase B (Homo sapiens) (UniProt Q96GD4); experiment: Inhibition of Aurora B (unknown origin) at 1 uM relative to control; method in brief: as §1
# [4] = molecular target: Tyrosine-protein kinase Lck (Homo sapiens) (UniProt P06239); experiment: Inhibition of Lck (unknown origin) at 1 uM relative to control; method in brief: as §1
# [5] = molecular target: Ribosomal protein S6 kinase beta-1 (Homo sapiens) (UniProt P23443); experiment: Inhibition of S6K1 (unknown origin) at 1 uM relative to control; method in brief: as §2
# [6] = molecular target: Ribosomal protein S6 kinase alpha-1 (Homo sapiens) (UniProt Q15418); experiment: Inhibition of RSK1 (unknown origin) at 1 uM relative to control
# Method in brief: (§3)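 Single-concentration screen of each compound against a 59-protein-kinase panel, run at 10 µM or 1 µM. Activity relative to control is shown as a heat map across the panel.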
# [7] = molecular target: RAC-beta serine/threonine-protein kinase (Homo sapiens) (UniProt P31751); experiment: Inhibition of PKBb (unknown origin) at 1 uM relative to control; method in brief: as §3
# [8] = molecular target: Tyrosine-protein kinase SYK (Homo sapiens) (UniProt P43405); experiment: Inhibition of SYK (unknown origin) at 1 uM relative to control; method in brief: as §2
# [9] = molecular target: Tyrosine-protein kinase CSK (Homo sapiens) (UniProt P41240); experiment: Inhibition of CSK (unknown origin) at 1 uM relative to control; method in brief: as §1
# [10] = molecular target: T1, Serine/threonine-protein kinase 3 (Homo sapiens) (UniProt Q13188); experiment: Inhibition of MST2 (unknown origin) at 1 uM relative to control; method in brief: as §3
# T1 sequence (whole entry): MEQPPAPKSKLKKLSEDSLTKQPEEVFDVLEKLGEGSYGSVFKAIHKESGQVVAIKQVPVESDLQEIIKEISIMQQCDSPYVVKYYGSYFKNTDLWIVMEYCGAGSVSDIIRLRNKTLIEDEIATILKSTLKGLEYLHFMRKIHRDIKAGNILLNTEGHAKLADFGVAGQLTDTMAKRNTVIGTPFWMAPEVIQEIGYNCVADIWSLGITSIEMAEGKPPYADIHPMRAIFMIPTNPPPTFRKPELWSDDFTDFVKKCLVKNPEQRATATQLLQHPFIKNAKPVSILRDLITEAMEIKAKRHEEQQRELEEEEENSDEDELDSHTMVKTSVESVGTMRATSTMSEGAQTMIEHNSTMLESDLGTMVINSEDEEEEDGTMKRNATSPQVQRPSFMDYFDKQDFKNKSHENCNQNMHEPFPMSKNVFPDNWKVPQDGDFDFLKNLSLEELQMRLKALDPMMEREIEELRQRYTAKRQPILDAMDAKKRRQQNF
# [11] = Ratio of drug level in mouse brain to plasma; conditions: read-out: BPR
# Method in brief: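 Mice; ratio based on total (not unbound) compound concentrations in brain versus plasma.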
# [12] = Lipophilicity, log D of the compound at pH 7.4; assay type: physicochemical; conditions: buffer
# Tyrosine-protein kinase CSK (Homo sapiens), sequence (P41240 2-450 limits assumed): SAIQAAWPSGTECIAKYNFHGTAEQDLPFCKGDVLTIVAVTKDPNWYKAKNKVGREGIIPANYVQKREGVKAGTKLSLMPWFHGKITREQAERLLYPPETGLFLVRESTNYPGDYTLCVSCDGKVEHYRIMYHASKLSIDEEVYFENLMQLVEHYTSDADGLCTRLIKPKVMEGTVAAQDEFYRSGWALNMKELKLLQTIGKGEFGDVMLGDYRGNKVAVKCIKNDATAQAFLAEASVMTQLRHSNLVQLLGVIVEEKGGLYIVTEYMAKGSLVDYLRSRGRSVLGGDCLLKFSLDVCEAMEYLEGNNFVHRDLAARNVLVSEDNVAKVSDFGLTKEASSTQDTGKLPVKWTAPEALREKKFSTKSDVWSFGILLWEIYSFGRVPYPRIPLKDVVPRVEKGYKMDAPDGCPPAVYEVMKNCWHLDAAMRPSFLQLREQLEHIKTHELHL
# Ribosomal protein S6 kinase alpha-1 (Homo sapiens), sequence (Q15418 whole entry): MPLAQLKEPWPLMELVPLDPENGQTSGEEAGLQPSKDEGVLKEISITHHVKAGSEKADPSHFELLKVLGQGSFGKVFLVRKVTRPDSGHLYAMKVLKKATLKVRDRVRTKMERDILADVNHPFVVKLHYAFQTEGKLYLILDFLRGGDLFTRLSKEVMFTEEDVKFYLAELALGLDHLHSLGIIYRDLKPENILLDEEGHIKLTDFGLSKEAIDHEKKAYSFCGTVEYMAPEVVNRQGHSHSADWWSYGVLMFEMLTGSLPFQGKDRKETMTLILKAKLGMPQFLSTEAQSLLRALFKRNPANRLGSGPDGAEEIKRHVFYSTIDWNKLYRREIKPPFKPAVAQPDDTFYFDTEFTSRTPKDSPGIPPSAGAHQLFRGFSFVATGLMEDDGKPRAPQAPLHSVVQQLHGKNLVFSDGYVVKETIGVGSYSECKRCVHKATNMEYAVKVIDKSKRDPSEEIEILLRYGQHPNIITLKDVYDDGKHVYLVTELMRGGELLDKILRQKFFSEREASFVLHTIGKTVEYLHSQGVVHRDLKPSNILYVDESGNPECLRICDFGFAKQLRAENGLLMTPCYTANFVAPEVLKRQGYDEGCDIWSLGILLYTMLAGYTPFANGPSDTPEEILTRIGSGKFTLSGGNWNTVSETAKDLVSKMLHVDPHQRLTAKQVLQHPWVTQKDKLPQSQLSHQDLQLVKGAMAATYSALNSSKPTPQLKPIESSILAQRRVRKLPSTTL
# RAC-beta serine/threonine-protein kinase (Homo sapiens), sequence (P31751 whole entry): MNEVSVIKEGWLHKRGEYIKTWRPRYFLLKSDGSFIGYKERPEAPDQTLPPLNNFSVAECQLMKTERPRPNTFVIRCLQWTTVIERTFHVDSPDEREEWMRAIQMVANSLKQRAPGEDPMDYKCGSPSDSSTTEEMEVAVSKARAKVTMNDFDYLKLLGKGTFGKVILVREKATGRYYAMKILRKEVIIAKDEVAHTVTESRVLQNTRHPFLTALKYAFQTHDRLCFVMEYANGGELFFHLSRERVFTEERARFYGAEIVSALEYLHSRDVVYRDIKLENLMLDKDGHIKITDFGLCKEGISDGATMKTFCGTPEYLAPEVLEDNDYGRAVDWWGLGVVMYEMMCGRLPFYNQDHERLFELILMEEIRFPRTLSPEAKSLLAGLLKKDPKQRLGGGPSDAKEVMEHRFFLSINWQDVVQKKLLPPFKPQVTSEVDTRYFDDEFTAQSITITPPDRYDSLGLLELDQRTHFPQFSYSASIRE
# Aurora kinase B (Homo sapiens), sequence (Q96GD4 whole entry): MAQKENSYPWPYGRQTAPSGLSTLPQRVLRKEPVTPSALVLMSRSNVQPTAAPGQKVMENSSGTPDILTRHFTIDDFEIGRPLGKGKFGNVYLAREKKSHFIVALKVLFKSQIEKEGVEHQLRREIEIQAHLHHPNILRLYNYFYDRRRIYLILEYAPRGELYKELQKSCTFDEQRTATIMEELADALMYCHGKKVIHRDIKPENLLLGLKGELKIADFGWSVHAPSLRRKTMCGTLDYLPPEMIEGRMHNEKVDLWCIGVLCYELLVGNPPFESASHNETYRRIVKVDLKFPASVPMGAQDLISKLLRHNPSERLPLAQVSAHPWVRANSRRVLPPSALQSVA
# Homeodomain-interacting protein kinase 2 (Homo sapiens), sequence (Q9H2X6 whole entry, looked up): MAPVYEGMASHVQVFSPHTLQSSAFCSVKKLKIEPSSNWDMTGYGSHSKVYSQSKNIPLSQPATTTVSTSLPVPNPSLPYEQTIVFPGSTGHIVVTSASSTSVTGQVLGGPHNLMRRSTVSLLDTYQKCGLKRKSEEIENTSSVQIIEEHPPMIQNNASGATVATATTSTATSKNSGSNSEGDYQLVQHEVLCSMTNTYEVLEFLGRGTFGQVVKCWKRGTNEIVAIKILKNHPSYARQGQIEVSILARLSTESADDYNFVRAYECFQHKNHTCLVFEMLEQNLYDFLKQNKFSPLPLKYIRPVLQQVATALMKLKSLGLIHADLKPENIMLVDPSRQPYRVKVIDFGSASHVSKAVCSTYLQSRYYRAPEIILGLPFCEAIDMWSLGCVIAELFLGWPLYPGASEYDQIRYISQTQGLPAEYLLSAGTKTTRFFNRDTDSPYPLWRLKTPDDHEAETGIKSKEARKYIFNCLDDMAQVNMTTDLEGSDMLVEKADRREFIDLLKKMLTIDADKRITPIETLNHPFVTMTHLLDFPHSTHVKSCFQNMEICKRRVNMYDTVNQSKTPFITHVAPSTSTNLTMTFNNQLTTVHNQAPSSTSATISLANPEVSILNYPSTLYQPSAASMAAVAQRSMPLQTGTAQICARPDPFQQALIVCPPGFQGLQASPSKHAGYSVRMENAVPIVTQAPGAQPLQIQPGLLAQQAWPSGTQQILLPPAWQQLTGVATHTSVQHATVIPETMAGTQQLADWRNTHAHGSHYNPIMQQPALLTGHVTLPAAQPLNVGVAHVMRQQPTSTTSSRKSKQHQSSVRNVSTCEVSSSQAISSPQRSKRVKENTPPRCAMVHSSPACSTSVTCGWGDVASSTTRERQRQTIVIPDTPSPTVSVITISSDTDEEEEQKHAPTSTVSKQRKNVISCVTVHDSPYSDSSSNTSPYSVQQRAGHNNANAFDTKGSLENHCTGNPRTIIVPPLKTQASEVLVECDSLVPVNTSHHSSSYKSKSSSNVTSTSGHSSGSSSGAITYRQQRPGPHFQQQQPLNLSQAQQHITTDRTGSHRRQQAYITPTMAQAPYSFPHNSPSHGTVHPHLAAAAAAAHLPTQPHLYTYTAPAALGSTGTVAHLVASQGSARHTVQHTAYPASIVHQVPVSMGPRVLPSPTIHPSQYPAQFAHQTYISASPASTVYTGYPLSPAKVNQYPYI
# SRSF protein kinase 1 (Homo sapiens), sequence (Q96SB4 whole entry): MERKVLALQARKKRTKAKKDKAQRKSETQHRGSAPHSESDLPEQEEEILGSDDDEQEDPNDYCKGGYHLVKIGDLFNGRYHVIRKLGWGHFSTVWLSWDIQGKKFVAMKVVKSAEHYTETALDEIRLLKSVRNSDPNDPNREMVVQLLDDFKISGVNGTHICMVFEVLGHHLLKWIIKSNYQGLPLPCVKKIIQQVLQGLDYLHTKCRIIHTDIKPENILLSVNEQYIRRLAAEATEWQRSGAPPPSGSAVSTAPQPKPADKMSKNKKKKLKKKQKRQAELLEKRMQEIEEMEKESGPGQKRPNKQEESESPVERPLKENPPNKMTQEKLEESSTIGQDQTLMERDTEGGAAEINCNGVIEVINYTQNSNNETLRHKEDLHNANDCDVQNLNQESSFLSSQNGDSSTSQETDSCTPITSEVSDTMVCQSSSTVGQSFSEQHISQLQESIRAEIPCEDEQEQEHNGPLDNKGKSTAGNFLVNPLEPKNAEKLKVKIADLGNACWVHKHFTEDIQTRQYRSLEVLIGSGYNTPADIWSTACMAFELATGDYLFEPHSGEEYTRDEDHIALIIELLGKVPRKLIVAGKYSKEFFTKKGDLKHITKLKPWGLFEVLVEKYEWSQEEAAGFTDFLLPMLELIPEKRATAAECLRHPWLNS
# Tyrosine-protein kinase Lck (Homo sapiens), sequence (P06239 2-509 limits assumed): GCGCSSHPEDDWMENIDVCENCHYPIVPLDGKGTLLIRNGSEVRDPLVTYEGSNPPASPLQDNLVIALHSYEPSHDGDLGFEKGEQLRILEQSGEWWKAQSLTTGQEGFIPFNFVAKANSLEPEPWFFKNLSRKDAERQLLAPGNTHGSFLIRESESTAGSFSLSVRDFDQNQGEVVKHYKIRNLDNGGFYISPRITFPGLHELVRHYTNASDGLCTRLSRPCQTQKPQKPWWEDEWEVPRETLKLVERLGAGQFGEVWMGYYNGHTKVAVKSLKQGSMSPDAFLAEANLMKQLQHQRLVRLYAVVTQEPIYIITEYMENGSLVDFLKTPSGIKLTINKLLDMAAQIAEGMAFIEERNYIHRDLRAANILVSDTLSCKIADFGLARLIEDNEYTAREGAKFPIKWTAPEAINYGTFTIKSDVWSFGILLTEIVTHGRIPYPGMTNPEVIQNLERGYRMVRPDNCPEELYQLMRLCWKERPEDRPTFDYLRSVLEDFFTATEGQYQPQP
# Ribosomal protein S6 kinase beta-1 (Homo sapiens), sequence (P23443 whole entry, looked up): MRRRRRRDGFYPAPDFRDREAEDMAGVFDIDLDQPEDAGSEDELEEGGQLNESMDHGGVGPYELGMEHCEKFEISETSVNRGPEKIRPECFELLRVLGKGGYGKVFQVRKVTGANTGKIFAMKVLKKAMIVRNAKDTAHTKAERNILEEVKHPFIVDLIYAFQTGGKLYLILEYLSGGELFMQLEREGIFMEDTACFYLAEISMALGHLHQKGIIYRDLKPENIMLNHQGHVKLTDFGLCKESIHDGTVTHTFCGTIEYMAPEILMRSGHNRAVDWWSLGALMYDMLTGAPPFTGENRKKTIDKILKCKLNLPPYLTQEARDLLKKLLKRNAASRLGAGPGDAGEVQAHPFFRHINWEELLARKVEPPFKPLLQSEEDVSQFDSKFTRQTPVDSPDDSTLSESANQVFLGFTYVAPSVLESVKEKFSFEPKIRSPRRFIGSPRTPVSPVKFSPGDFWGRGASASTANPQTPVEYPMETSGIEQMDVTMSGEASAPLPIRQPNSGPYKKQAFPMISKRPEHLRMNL
SMILES,inhibition [1] [%],inhibition [2] [%],inhibition [3] [%],inhibition [4] [%],inhibition [5] [%],inhibition [6] [%],inhibition [7] [%],inhibition [8] [%],inhibition [9] [%],inhibition [10] [%],Kp [11],logD [12]
CC(C)n1cc(-c2n[nH]c3ccnc(OC4CCOCC4)c23)cn1,9,0,38,0,16,62,27,0,0,40,,
c1cc(-c2n[nH]c3ccnc(OC4CCOCC4)c23)cc(N2CCOCC2)n1,6,0,0,8,0,3,0,0,0,7,,
Cc1n[nH]c2ccnc(NC3CCCCC3)c12,,,,,,,,,,,4,
Cc1n[nH]c2ccnc(OC3CCCCC3)c12,,,,,,,,,,,,> 4
